Activity calls are given as the source filed them. No cut-off for these calls is given here.
system: RAW264.7; experiment: Inhibition of NF-kappaB activation in LPS-stimulated RAW264.7 cells after 24 hrs; type: functional, cell-based; conditions: Mus musculus, RAW264.7, 24 h
How it was run: (§1)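 RAW264.7 cells transfected with a reporter plasmid carrying eight kappaB elements driving secreted alkaline phosphatase, seeded 5 × 10^4 cells/well. After 3 h at 37 °C, cells were given compound (0.1–10 µM) plus LPS 1 µg/mL for 24 h. SEAP activity was read at 405 nm with p-nitrophenyl phosphate substrate in diethanolamine/MgCl2/L-homoarginine buffer. IC50 is relative to vehicle control, mean ± SD of three experiments.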

Compound	IC50
C=C1C(=O)O[C@@H]2C3O[C@]3(C)CC/C=C(\C)CC[C@@H]12 (stereo not given in full)	1150 nM
C=C1C(=O)[C@@]23CC[C@@H]4[C@](C)(CO)[C@@H](OC(C)=O)CC[C@@]4(C)[C@@H]2[C@@H](O)C[C@@H]1C3 [EXCISUSIN A]	900 nM
C=C1C(=O)[C@@]23CC[C@@H]4C(C)(C)[C@@H](OC(C)=O)C[C@H](O)[C@@]4(C)[C@@H]2[C@@H](O)C[C@@H]1C3 [EXCISUSIN B]	260 nM
C=C1[C@@H]2C[C@H](O)[C@H]3[C@]4(C)CC[C@@H](O)[C@@](C)(COC(C)=O)[C@H]4CC[C@]3(C2)[C@@H]1O [EXCISUSIN C]	> 10000 nM
C=C1C(=O)[C@]23C[C@H]1C[C@H](OC(C)=O)[C@H]2[C@@]1(C)[C@H]([C@@H](O)C3)C(C)(C)[C@@H](O)C[C@@H]1O [EXCISUSIN D]	3210 nM
C=C1C(=O)[C@@]23CC[C@H]4[C@@](C)(CCC(=O)[C@@]4(C)COC(C)=O)[C@@H]2[C@@H](O)C[C@@H]1C3 [EXCISUSIN E]	1020 nM
C=C1C(=O)[C@]23C[C@H]1C[C@H](O)[C@H]2[C@]1(C)CC[C@H](OC(C)=O)C(C)(C)[C@H]1[C@@H](O)C3 [INFLEXANIN A]	400 nM

Now from value to compound:

IC50	Compound
1820 nM	C=C1C(=O)[C@]23C[C@H]1C[C@H](O)[C@H]2[C@@]1(C)[C@H]([C@@H](O)C3)C(C)(C)[C@@H](OC(C)=O)C[C@@H]1O [INFLEXANIN B]
> 10000 nM	C=C1[C@@H]2C[C@H](OC(C)=O)[C@@H]3[C@](C2)(C[C@H](O)[C@@H]2C(C)(C)[C@@H](OC(C)=O)C[C@H](O)[C@]23C)[C@@H]1O [INFLEXARABDONIN A]
240 nM	C=C1C(=O)[C@@]23CC[C@@H]4C(C)(C)[C@@H](OC(C)=O)C[C@H](O)[C@@]4(C)[C@@H]2[C@@H](OC(C)=O)C[C@@H]1C3 [INFLEXARABDONIN G]
1150 nM	C=C1C(=O)[C@]23C[C@H]1C[C@H](O)[C@H]2[C@]1(C)CCC(=O)C(C)(C)[C@H]1[C@@H](O)C3 [INFLEXARABDONIN I]
440 nM	C=C1C(=O)[C@]23C[C@H]1C[C@H](OC(C)=O)[C@H]2[C@@]1(C)[C@H]([C@@H](O)C3)C(C)(C)[C@@H](OC(C)=O)C[C@@H]1O [INFLEXINOL]
230 nM	C=C1C(=O)[C@@]23CC(=O)[C@@H]4C(C)(C)[C@@H](OC(C)=O)C[C@H](O)[C@@]4(C)[C@@H]2[C@@H](OC(C)=O)C[C@@H]1C3 [INFLEXIN]

system: RAW264.7; experiment: Inhibition of NO production in LPS-stimulated RAW264.7 cells at 10 uM after 24 hrs; type: functional, cell-based; conditions: Mus musculus
How it was run: (§2)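 RAW264.7 cells (1 × 10^5/well) were stimulated with LPS 1 µg/mL for 24 h with or without compound (0.1, 0.3, 1, 3, 10 µM). Nitrite in the culture supernatant was measured with Griess reagent. The remaining cells were checked for viability by MTT. IC50 is relative to vehicle control, mean ± SD of three separate experiments.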

Compound	Activity
C=C1[C@@H]2C[C@H](O)[C@H]3[C@]4(C)CC[C@@H](O)[C@@](C)(COC(C)=O)[C@H]4CC[C@]3(C2)[C@@H]1O [EXCISUSIN C]	inactive
C=C1[C@@H]2C[C@H](OC(C)=O)[C@@H]3[C@](C2)(C[C@H](O)[C@@H]2C(C)(C)[C@@H](OC(C)=O)C[C@H](O)[C@]23C)[C@@H]1O [INFLEXARABDONIN A]	inactive

system: RAW264.7; experiment: Inhibition of NO production in LPS-stimulated RAW264.7 cells after 24 hrs; type: functional, cell-based; conditions: Mus musculus, RAW264.7, 24 h; how it was run: as §2

Compound	IC50
C=C1C(=O)[C@@]23CC[C@@H]4[C@](C)(CO)[C@@H](OC(C)=O)CC[C@@]4(C)[C@@H]2[C@@H](O)C[C@@H]1C3 [EXCISUSIN A]	670 nM
C=C1C(=O)[C@@]23CC[C@@H]4C(C)(C)[C@@H](OC(C)=O)C[C@H](O)[C@@]4(C)[C@@H]2[C@@H](O)C[C@@H]1C3 [EXCISUSIN B]	560 nM
C=C1[C@@H]2C[C@H](O)[C@H]3[C@]4(C)CC[C@@H](O)[C@@](C)(COC(C)=O)[C@H]4CC[C@]3(C2)[C@@H]1O [EXCISUSIN C]	> 10000 nM
C=C1C(=O)[C@]23C[C@H]1C[C@H](OC(C)=O)[C@H]2[C@@]1(C)[C@H]([C@@H](O)C3)C(C)(C)[C@@H](O)C[C@@H]1O [EXCISUSIN D]	2890 nM
C=C1C(=O)[C@@]23CC[C@H]4[C@@](C)(CCC(=O)[C@@]4(C)COC(C)=O)[C@@H]2[C@@H](O)C[C@@H]1C3 [EXCISUSIN E]	1360 nM
C=C1C(=O)[C@]23C[C@H]1C[C@H](O)[C@H]2[C@]1(C)CC[C@H](OC(C)=O)C(C)(C)[C@H]1[C@@H](O)C3 [INFLEXANIN A]	630 nM
N=C(N)NN [PIMAGEDINE]	32200 nM

Second part, the compound after the results:

IC50	Compound
2520 nM	C=C1C(=O)[C@]23C[C@H]1C[C@H](O)[C@H]2[C@@]1(C)[C@H]([C@@H](O)C3)C(C)(C)[C@@H](OC(C)=O)C[C@@H]1O [INFLEXANIN B]
> 10000 nM	C=C1[C@@H]2C[C@H](OC(C)=O)[C@@H]3[C@](C2)(C[C@H](O)[C@@H]2C(C)(C)[C@@H](OC(C)=O)C[C@H](O)[C@]23C)[C@@H]1O [INFLEXARABDONIN A]
480 nM	C=C1C(=O)[C@@]23CC[C@@H]4C(C)(C)[C@@H](OC(C)=O)C[C@H](O)[C@@]4(C)[C@@H]2[C@@H](OC(C)=O)C[C@@H]1C3 [INFLEXARABDONIN G]
1240 nM	C=C1C(=O)[C@]23C[C@H]1C[C@H](O)[C@H]2[C@]1(C)CCC(=O)C(C)(C)[C@H]1[C@@H](O)C3 [INFLEXARABDONIN I]
940 nM	C=C1C(=O)[C@]23C[C@H]1C[C@H](OC(C)=O)[C@H]2[C@@]1(C)[C@H]([C@@H](O)C3)C(C)(C)[C@@H](OC(C)=O)C[C@@H]1O [INFLEXINOL]
690 nM	C=C1C(=O)[C@@]23CC(=O)[C@@H]4C(C)(C)[C@@H](OC(C)=O)C[C@H](O)[C@@]4(C)[C@@H]2[C@@H](OC(C)=O)C[C@@H]1C3 [INFLEXIN]

system: RAW264.7; experiment: Inhibition of NF-kappaB activation in LPS-stimulated RAW264.7 cells at 10 uM after 24 hrs; type: functional, cell-based; conditions: Mus musculus; how it was run: as §1

Compound	Activity
C=C1[C@@H]2C[C@H](O)[C@H]3[C@]4(C)CC[C@@H](O)[C@@](C)(COC(C)=O)[C@H]4CC[C@]3(C2)[C@@H]1O [EXCISUSIN C]	inactive
C=C1[C@@H]2C[C@H](OC(C)=O)[C@@H]3[C@](C2)(C[C@H](O)[C@@H]2C(C)(C)[C@@H](OC(C)=O)C[C@H](O)[C@]23C)[C@@H]1O [INFLEXARABDONIN A]	inactive

— ChEMBL document CHEMBL1142114, “Kaurane diterpenoids from Isodon excisus inhibit LPS-induced NF-kappaB activation and NO production in macrophage RAW264.7 cells” (J Nat Prod, 2007)
